This data set is described as follows: Toxicity liver stage against HepG2, at 10uM. It counts as cell-based. To be noted: human, HepG2-A16-CD81EGFP cells; read-out: INHIBITION
Details: test concentration 10 uM, cell line HepG2-A16-CD81EGFP. The method, boiled down:
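Uninfected HepG2-A16-CD81EGFP cells, 3 × 10^3 per well, 1536-well, plated on prespotted compound at 10 μM final, parasite-free screening media added to match infected plates; puromycin 10 μM positive, DMSO 0.5% negative; run in parallel with 48 h PbLuc assay at 37 °C, 5% CO2; viability by CellTiter-Glo luminescence, normalized to controls.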
Consider `CCCC(O)CN1CC(C)(C)CN(C(=O)c2ccc(Cl)cc2)CC1=O` (configuration not stated), for which the cytotoxicity at 10 µM came to 2.78%.

In the case of `CCOC(=O)[C@@H]1CN2CCNC[C@@H]2[C@H]1c1ccccc1`, the cytotoxicity at 10 µM came to 3.88%.

As for `CCCn1[nH]c(CNc2cccc(Cl)c2)nc1=O`, the cytotoxicity at 10 µM worked out at 0.566%.

As to `O=C(Cn1cccn1)N1CCC(Oc2cnccn2)CC1`, the cytotoxicity at 10 µM worked out at 7.11%.

`COc1cc(C(=O)NCCc2ccccc2OC)on1`: the cytotoxicity at 10 µM was found to be 0.409%.

With `Cc1c(S(=O)(=O)NCC(C)C)cnn1C`, the cytotoxicity at 10 µM was 4.54%.

`Cc1ccc(CNc2n[nH]c(C)n2)cc1`: the cytotoxicity at 10 µM was -2.25%.

For `CCc1cc(=O)n(CC(=O)N2CCCC2)c(-c2cccc(F)c2)n1`, the cytotoxicity at 10 µM came to 6.75%.

On to `CN1CCCC(c2nnc3n2CCN(S(=O)(=O)c2ccccc2Cl)C3)C1` (configuration not stated), for which the cytotoxicity at 10 µM is -2.92%.

Consider `Cc1cc(N(C)C)cc(C2CCN(S(=O)(=O)c3cccs3)C2)n1` (configuration not stated), for which the cytotoxicity at 10 µM was determined as 7.17%.

Regarding `O=c1c(CN2CC3CCCN3C[C@@H]2CCO)coc2ccc(Cl)cc12` (some centres not stated), the cytotoxicity at 10 µM was 3.19%.

For `CC(C(=O)NCc1cccs1)N1CCN(Cc2nccn2C)CC1` (configuration not stated), the cytotoxicity at 10 µM is -14.5%.

Take `CN(Cc1cnn(C)c1)CC(O)c1ccc2c(c1)OCO2` (configuration not stated): the cytotoxicity at 10 µM was -9.98%.

For `N#Cc1cc(F)ccc1Cn1cncn1`, the cytotoxicity at 10 µM was determined as 11.4%.

In the case of `CC(C(=O)NC1CC1)S(=O)(=O)Cc1noc(C(C)(C)C)n1` (configuration not stated), the cytotoxicity at 10 µM is 9.42%.

With `Cc1ccccc1C(=O)NCC(=O)NCc1ccccn1`, the cytotoxicity at 10 µM was -11.9%.

Take `NC(=O)CCCNC(=O)Cc1csc(Cc2ccccn2)n1`: the cytotoxicity at 10 µM is -4.56%.

`COc1cc2c(cc1CNC(=O)Cc1cc(C)[nH]n1)OC(C)C2` (configuration not stated): the cytotoxicity at 10 µM was -13.8%.

Consider `NS(=O)(=O)CCNC(=O)c1cc(Br)c2c(c1)OCCO2`, for which the cytotoxicity at 10 µM came out at 1.06%.

Consider `COc1cc(C)ccc1OCC(=O)NS(=O)(=O)c1cc(F)ccc1F`, for which the cytotoxicity at 10 µM was 2.15%.

Take `CCc1cccc(NS(=O)(=O)c2cc(C)c(C(=O)O)s2)c1`: the cytotoxicity at 10 µM is -1.23%.

Consider `N#Cc1cccnc1NCCNC(=O)N1CCN2CCCCC2C1` (configuration not stated), for which the cytotoxicity at 10 µM worked out at 0.242%.

As for `CC(CNS(=O)(=O)c1cccc(Cl)c1)N1CCN(C)CC1` (configuration not stated), the cytotoxicity at 10 µM came out at 9.26%.

As to `CC(CNC(=O)Nc1ccc(F)cc1Br)N1CCOCC1` (configuration not stated), the cytotoxicity at 10 µM worked out at 9.21%.

With `CCOC(C)c1noc(CN2CCCN(c3ccccn3)CC2)n1` (configuration not stated), the cytotoxicity at 10 µM is -4.05%.

On to `O=C(NS(=O)(=O)c1ccc(C2CCCCC2)cc1)C1COCCO1` (configuration not stated), for which the cytotoxicity at 10 µM came to 7.02%.

Consider `Cc1occc1C(=O)NC1CCN(C(=O)Nc2cccnc2)CC1`, for which the cytotoxicity at 10 µM amounted to 8.98%.

Regarding `Cc1cccc(CCNC(=O)CCS(=O)(=O)C2CCCC2)c1`, the cytotoxicity at 10 µM stood at 9.27%.

Consider `Cc1cccc(C2CCCN2C(=O)CN(C)S(C)(=O)=O)c1C` (configuration not stated), for which the cytotoxicity at 10 µM was found to be 12.3%.

For `CCOCC(=O)NC(C#N)c1cnn(-c2ccccc2)c1` (configuration not stated), the cytotoxicity at 10 µM was -4.39%.

With `Cc1ccnc(NCc2ccccc2N2CCOCC2)n1`, the cytotoxicity at 10 µM was -0.268%.

For the molecule `CN1CCN(c2ccc(Br)cc2NC(=O)c2ccco2)CC1`, the cytotoxicity at 10 µM was -6.09%.

Turning to `Cc1nc(NC(=O)OC(C)(C)C)sc1C(=O)O`, the cytotoxicity at 10 µM is 7.89%.

In the case of `c1ccc2nc(NCC3(N4CCOCC4)CCSC3)cnc2c1` (configuration not stated), the cytotoxicity at 10 µM came to 12.7%.

In the case of `CC(C)c1noc(CCCC(=O)NCCOc2ccccc2)n1`, the cytotoxicity at 10 µM worked out at 1.03%.

On to `CCOc1cccc(C(=O)NCCC(=O)Nc2ccncc2)c1`, for which the cytotoxicity at 10 µM amounted to 2.37%.

Take `Cn1c2c(c(=O)n1C)CN(C(=O)c1cccc(F)c1)CCC2`: the cytotoxicity at 10 µM is -101%.

`Cc1nc2c(c(NC(C)C)n1)CCN(C(=O)CCO)CC2`: the cytotoxicity at 10 µM is -109%.

For the molecule `CN(C)C(=O)CO[C@H]1CO[C@@]2(CCN(S(C)(=O)=O)C2)C1`, the cytotoxicity at 10 µM was -106%.

As to `O=C(c1ncccn1)N1C[C@@H]2COC[C@]2(COc2cccnc2)C1`, the cytotoxicity at 10 µM was -91.5%.

As to `COCC1CN(C(=O)Cc2ccsc2)Cc2c1cnn2C` (configuration not stated), the cytotoxicity at 10 µM is -67%.

Take `CN1CCN(Cc2ccc(F)cc2)Cc2cccnc21`: the cytotoxicity at 10 µM was -80.2%.

Regarding `CN(C)C(=O)COCC1CN(Cc2ccsc2)Cc2nccn2C1` (configuration not stated), the cytotoxicity at 10 µM was -72.3%.

`O=C(NC1CCC1)c1c2c(N3CCCC3)ncnc2n2ccccc12`: the cytotoxicity at 10 µM was -82.4%.

For `O=S(=O)(NCc1cc2n(n1)CCNC2)c1ccc(OC(F)(F)F)cc1`, the cytotoxicity at 10 µM was found to be 11.5%.

With `Cc1ncsc1CN(Cc1ccccc1)Cc1ncc[nH]1`, the cytotoxicity at 10 µM is -3.22%.

Consider `Cc1ccc(CN(CCN(C)C)C(=O)Nc2cnn(C)c2)s1`, for which the cytotoxicity at 10 µM is 4.16%.

In the case of `CC(C)=CCC1(C(=O)O)CCCN(c2cc(N)ncn2)C1` (configuration not stated), the cytotoxicity at 10 µM is 10.1%.

Turning to `CO[C@@]1(C)C[C@@H](O)C12CCN(C(=O)CCn1c(C)cccc1=O)CC2`, the cytotoxicity at 10 µM came to 3.43%.

For the molecule `CC(=O)N[C@@H]1CN(CC(=O)NCc2ccccc2C)C[C@H]1C(C)C`, the cytotoxicity at 10 µM was determined as 4.25%.

With `CC(=O)NC1CCN(c2nc(N(C)C)nc3c2CCCC3)CC1`, the cytotoxicity at 10 µM is -10.7%.

Turning to `COc1ccc(CC2CN(C(=O)c3ocnc3C)CCO2)cc1` (configuration not stated), the cytotoxicity at 10 µM is 11.4%.

Consider `Cc1ccccc1N1CCN(C2CCCN(C(=O)CCC(C)C)C2)CC1` (configuration not stated), for which the cytotoxicity at 10 µM was -5.95%.

Consider `O=C(O)c1ccccc1-c1c(-c2ccccc2)ncn1C[C@H]1CCCN1`, for which the cytotoxicity at 10 µM was found to be 6.07%.

As for `Cc1nc(N(C)C/C=C/c2ccccc2)c2cnn(C)c2n1`, the cytotoxicity at 10 µM amounted to 0.0448%.

With `O=C1CCCN1CCc1noc(-c2ccc3[nH]cnc3c2)n1`, the cytotoxicity at 10 µM was found to be 8.74%.

In the case of `Cc1cnc(N(C)Cc2cnc3ccccc3n2)nc1N(C)C`, the cytotoxicity at 10 µM came out at 6.7%.

Regarding `COCC1CCN(S(=O)(=O)N2C[C@H](c3ccccc3)[C@@H](N)C2)CC1`, the cytotoxicity at 10 µM amounted to 1.12%.

As to `Cc1nc(N2C[C@@H](CN3CCCCC3)[C@@H](CO)C2)c2sccc2n1`, the cytotoxicity at 10 µM was -5.12%.

With `CCc1noc(C)c1C(=O)N1C[C@H](NS(C)(=O)=O)[C@@H](C2CC2)C1`, the cytotoxicity at 10 µM was found to be 1.23%.

Consider `Cc1ccccc1CSc1nc(N)cc(N2CCOCC(CO)C2)n1` (configuration not stated), for which the cytotoxicity at 10 µM is -9.23%.

On to `CNc1cc(N2CCCC2CNCc2csc(C(C)C)n2)ncn1` (configuration not stated), for which the cytotoxicity at 10 µM was -14.9%.

Consider `Cc1ncsc1C(=O)N(C)Cc1ccncc1`, for which the cytotoxicity at 10 µM was -0.524%.

As for `CNS(=O)(=O)Cc1ccc(CNC(=O)Nc2cccnc2)cc1`, the cytotoxicity at 10 µM was determined as 0.684%.

As to `Cc1ccc(S(=O)(=O)Nc2ccc(=O)n(C)c2)cc1`, the cytotoxicity at 10 µM worked out at 1.07%.

Turning to `CCOc1ncccc1C(=O)N1CCCCC1c1nccs1` (configuration not stated), the cytotoxicity at 10 µM is -8.7%.

For the molecule `c1ccc(CN2CCc3ncnc(-c4ccncc4)c3CC2)nc1`, the cytotoxicity at 10 µM is -73.1%.

On to `Cn1nc(CN2CCCCC2)c2c1CN(C(=O)c1cccc(C#N)c1)C2`, for which the cytotoxicity at 10 µM is -2.21%.

Turning to `c1cc(CN2C[C@@H]3OCCN(CC4CCCO4)[C@@H]3C2)cs1` (some centres not stated), the cytotoxicity at 10 µM is -76.9%.

For `Cc1csc([C@H]2C[C@H]3CN(Cc4cc(C)on4)CC[C@@H]3O2)n1`, the cytotoxicity at 10 µM was -98%.

Take `c1ccc(-c2nnc(CN3C[C@H]4CC[C@@H](C3)N(CC3CCC3)C4)o2)cc1`: the cytotoxicity at 10 µM is -8.51%.

For `O=c1[nH][nH]c2cn(-c3ccc(Br)cc3)c(=O)n12`, the cytotoxicity at 10 µM is -11.8%.
